From ChEMBL document CHEMBL1131107 (J Med Chem, 1998)

Key:
[1] = target: T1, Protein farnesyltransferase (Rattus norvegicus, UniProt Q02293+Q04631); experiment: Inhibition of Farnesyltransferase from rat brain
NIH3T3 [2] = experiment: Inhibition of Ras processing in Hras-transformed NIH3T3 cells.
[3] = target: T1, Protein farnesyltransferase; experiment: Inhibition of Farnesyltransferase in competitive manner with respect to FPP (farnesyl diphosphate) at 0.6 uM FPP and 0.36 uM Ras peptide; type: protein-complex assay
Summary of the method: (§1)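 FTase IC50 (nM) measured at varied substrate levels to test competition: FPP 0.6 or 6.0 μM and Ras C-terminal peptide 0.36 or 3.6 μM. Competition with FPP was judged from the shift in IC50 as FPP and peptide concentrations changed.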

[4] = target: T1, Protein farnesyltransferase; experiment: Inhibition of Farnesyltransferase in competitive manner with respect to FPP (farnesyl diphosphate) at 0.6 uM FPP and 3.6 uM Ras peptide.; type: protein-complex assay; summary of the method: as §1
[5] = target: T1, Protein farnesyltransferase; experiment: Inhibition of FTase in competitive manner with respect to FPP (farnesyl diphosphate) at 6.0 uM FPP and 0.36 uM Ras peptide.; type: protein-complex assay; summary of the method: as §1
NIH3T3 [6] = experiment: Inhibition of Ras processing in Hras-transformed NIH3T3 cells at 15 uM
NIH3T3 (Mus musculus) = experiment: Inhibition of Ras processing in Hras transformed NIH3T3 cells.

SMILES | IC50 [1] | IC50 (NIH3T3 [2]) | further results
CC(C(C/C=C/c1nc2ccccc2o1)c1ccc(Cl)cc1)N(Cc1ccc2ccccc2c1)C(=O)CC(CC(=O)O)C(=O)O (centres undefined) | 28 nM |  | 
CC(C(Cc1ccc(Cl)cc1)c1ccc(Cl)cc1)N(C)C(=O)CC(CC(=O)O)C(=O)O (centres undefined) | > 10000 nM |  | 
CC(C(C/C=C/c1nc2ccccc2o1)c1ccc2c(c1)OCO2)N(Cc1ccc2ccccc2c1)C(=O)CC(CC(=O)O)C(=O)O (centres undefined) | 23 nM |  | 
CC(C(C/C=C/c1ccc2ccccc2c1)c1ccc(Cl)cc1)N(Cc1ccc2ccccc2c1)C(=O)CC(CC(=O)O)C(=O)O (centres undefined) | 51 nM |  | 
CC(C(C/C=C/c1nc2ccccc2o1)c1ccc2c(c1)OCO2)N(Cc1ccc2ccccc2c1)C(=O)C1OC(C(=O)O)(C(=O)O)O[C@H]1C(=O)O (single isomer, unassigned) | 8 nM |  | IC50 (NIH3T3 (Mus musculus)): 17000 nM

Now those with a lower IC50 [1], led by results:

IC50 [1] | SMILES | IC50 (NIH3T3 [2]) | further results
7.2 nM | C[C@@H]([C@H](C/C=C/c1nc2ccccc2o1)c1ccc2c(c1)OCO2)N(Cc1ccc2ccccc2c1)C(=O)[C@H]1OC(C(=O)[O-])(C(=O)[O-])O[C@@H]1C(=O)[O-].[Na+].[Na+].[Na+] |  | Inhibition (NIH3T3 [6]): 42%
6 nM | C[C@H]([C@@H](C/C=C/c1nc2ccccc2o1)c1ccc2c(c1)OCO2)N(Cc1ccc2ccccc2c1)C(=O)[C@@H]1OC(C(=O)O)(C(=O)O)O[C@@H]1C(=O)O | 8800 nM | 
5 nM | C[C@@H]([C@H](C/C=C/c1nc2ccccc2o1)c1ccc2c(c1)OCO2)N(Cc1ccc2ccccc2c1)C(=O)[C@@H]1OC(C(=O)O)(C(=O)O)O[C@@H]1C(=O)O | 4300 nM | IC50 [3]: 5.6 nM; IC50 [4]: 7.2 nM; IC50 [5]: 45 nM
3.9 nM | C[C@@H]([C@H](C/C=C/c1nc2ccccc2o1)c1ccc2c(c1)OCO2)N(Cc1ccc2ccccc2c1)C(=O)[C@@H]1OC(C(=O)O)(C(=O)O)O[C@H]1C(=O)O | 1200 nM | 
3.9 nM | C[C@@H]([C@H](C/C=C/c1nc2ccccc2o1)c1ccc2c(c1)OCO2)N(Cc1ccc2ccccc2c1)C(=O)[C@H]1OC(C(=O)O)(C(=O)O)O[C@H]1C(=O)O | 10000 nM | 
